Test results as given in ChEMBL document CHEMBL4428026, “Discovery of New Monocarbonyl Ligustrazine-Curcumin Hybrids for Intervention of Drug-Sensitive and Drug-Resistant Lung Cancer” (J Med Chem, 2016).
pIC50: −log10 of the molar value. Activity calls are given as the source filed them. No cut-off for these calls is given here.

Columns and labels:
[1] = system: A549; test: Induction of ROS generation in human A549 cells 2.1 to 4.2 uM after 60 mins by DHE staining-based fluorescence assay in presence of NAC; type: functional, cell-based
[2] = biological target: RAC-alpha serine/threonine-protein kinase (Homo sapiens) (UniProt P31749); test: Inhibition of Akt phosphorylation in human A549/CDDP cells at 0.6 to 1.2 uM after 24 hrs by Western blot method; type: cell-based
How it was run: (§1)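 Cells were plated at 1 × 10^6/well overnight, then treated 24 h with vehicle DMSO (0.1%, v/v) or compound (A549, 2.1 or 4.2 µM; A549/DDP, 0.6 or 1.2 µM). Lysis was at 4 °C. Lysates were run on SDS-PAGE (7.5% gel, 20 µg/lane) and immunoblotted with ECL detection; phospho-Akt Ser473 and phospho-ERK Thr202/Tyr204 were probed. Bands were normalized to GAPDH (TrxR, Trx) or β-actin. Three independent experiments were run.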

[3] = system: A549; test: Effect on NFkappaB expression in human A549 cells at 2.1 to 4.2 uM after 24 hrs by Western blot method; type: functional, cell-based; how it was run: as §1
[4] = system: A549/CDDP; test: Effect on ERK expression in human A549/CDDP cells at 0.6 to 1.2 uM after 24 hrs by Western blot method; type: functional, cell-based; how it was run: as §1
[5] = Acute toxicity in ICR mouse assessed as mortality at 450 mg/kg, ip; type: organism-based; settings: in vivo
How it was run: (§2)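 Male and female ICR mice (7 weeks), randomized, 10 per group, given one intraperitoneal dose at 200, 250, 300, 350, 400 or 450 mg/kg. Animals were watched for abnormal behaviour and deaths up to two weeks. Deaths were tallied at 1 h, 4 h, day 3 and days 4-14, with survival on day 14. LD50 was calculated with 95% confidence limits.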

[6] = system: A549; test: Induction of apoptosis in human A549 cells assessed as decrease in Bcl2 expression at 2.1 to 4.2 uM after 24 hrs by Western blot method; type: functional, cell-based; how it was run: as §1
[7] = Acute toxicity in ICR mouse assessed as survival at 450 mg/kg, ip measured on day 14; type: organism-based; settings: in vivo; how it was run: as §2
[8] = system: A549/CDDP; test: Induction of apoptosis in human A549/CDDP cells assessed as increase in cleaved caspase 3 level at 0.6 to 1.2 uM after 24 hrs by Western blot method; type: functional, cell-based; how it was run: as §1
[9] = Toxicity in BALB/c nude mouse xenografted with human A549/CDDP cells assessed as body weight at 20 mg/kg, ip administered daily for 15 consecutive days measured on day 1 (reference value: 19.3 +/- 1.55 g); type: organism-based; settings: in vivo
[10] = system: A549; test: Induction of ROS generation in human A549 cells 2.1 to 4.2 uM after 60 mins by DHE staining-based fluorescence assay; type: functional, cell-based
How it was run: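 A549 or A549/DDP cells were treated in triplicate for 60 min with vehicle DMSO (0.1%, v/v) or a range of compound concentrations. Cells were stained with dihydroethidium, and intracellular ROS fluorescence was read on a microplate reader at 300 and 610 nm. Three independent experiments were run.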

[11] = system: A549; test: Induction of apoptosis in human A549 cells assessed as increase in cleaved caspase 3 level at 2.1 to 4.2 uM after 24 hrs by Western blot method; type: functional, cell-based; how it was run: as §1
[12] = system: A549; test: Inhibition of NFkappaB phosphorylation in human A549 cells at 2.1 to 4.2 uM after 24 hrs by Western blot method; type: cell-based; how it was run: as §1
[13] = system: A549; test: Induction of apoptosis in human A549 cells at 2.1 to 4.2 uM after 24 hrs by annexin V-FITC/propidium iodide staining-based flow cytometry; type: functional, cell-based
How it was run: (§3)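 Cells were seeded at 1 × 10^5/well and treated 24 h with DMSO (1%) or compound. They were then washed in PBS, stained with FITC-Annexin V and propidium iodide, and apoptotic fractions were quantified by flow cytometry.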

[14] = biological target: Thioredoxin reductase (Homo sapiens, UniProt Q16881+Q9NNW7+Q86VQ6); test: Inhibition of thioredoxin reductase in human A549 cells by DTNB dye based microplate spectrophotometry; type: cell-based
How it was run: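 A549 or A549/DDP cells were treated with varying compound concentrations for 24 h, then harvested, homogenized and centrifuged. Protein (50 µg) was reacted in triplicate with NADPH and DTNB in TE buffer at 37 °C for 1 h, and TNB was read at 412 nm. Activity was taken from a purified-TrxR standard curve, and IC50 was derived.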

[15] = Acute toxicity in ICR mouse assessed as survival at 300 mg/kg, ip measured on day 14; type: organism-based; settings: in vivo; how it was run: as §2
[16] = system: A549; test: Induction of apoptosis in human A549 cells assessed as increase in cleaved PARP level at 2.1 to 4.2 uM after 24 hrs by Western blot method; type: functional, cell-based; how it was run: as §1
[17] = system: A549; test: Effect on ERK expression in human A549 cells at 2.1 to 4.2 uM after 24 hrs by Western blot method; type: functional, cell-based; how it was run: as §1
[18] = Acute toxicity in ICR mouse assessed as survival at 250 mg/kg, ip measured on day 14; type: organism-based; settings: in vivo; how it was run: as §2
[19] = Toxicity in BALB/c nude mouse xenografted with human A549/CDDP cells assessed as body weight at 40 mg/kg, ip administered daily for 15 consecutive days measured on day 1 (reference value: 19.3 +/- 1.55 g); type: organism-based; settings: in vivo
[20] = system: A549/CDDP; test: Induction of apoptosis in human A549/CDDP cells assessed as increase in Bax expression at 0.6 to 1.2 uM after 24 hrs by Western blot method; type: functional, cell-based; how it was run: as §1
[21] = Acute toxicity in ICR mouse assessed as mortality at 200 to 450 mg/kg, ip measured on day 4 to 14 post treatment; type: organism-based; settings: in vivo; how it was run: as §2
[22] = system: A549/CDDP; test: Induction of apoptosis in human A549/CDDP cells assessed as decrease in Bcl2 expression at 0.6 to 1.2 uM after 24 hrs by Western blot method; type: functional, cell-based; how it was run: as §1
[23] = biological target: RAC-alpha serine/threonine-protein kinase (Homo sapiens) (UniProt P31749); test: Inhibition of Akt phosphorylation in human A549 cells at 2.1 to 4.2 uM after 24 hrs by Western blot method; type: cell-based; how it was run: as §1
[24] = system: A549/CDDP; test: Decrease in P-gp mRNA level in human A549/CDDP cells at 0.6 to 1.2 uM after 24 hrs by RT-PCR method; type: functional, cell-based
How it was run: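 A549/DDP cells (1 × 10^6) were treated with vehicle or 0.6 or 1.2 µM compound for 24 h. Total RNA was reverse-transcribed with oligo dT primers. ABCB1 transcripts were quantified by real-time RT-PCR relative to GAPDH and expressed as fold of the 0.1% DMSO control. Three independent experiments were run.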

[25] = system: A549/CDDP; test: Induction of apoptosis in human A549/CDDP cells at 0.6 to 1.2 uM after 24 hrs by annexin V-FITC/propidium iodide staining-based flow cytometry; type: functional, cell-based; how it was run: as §3
[26] = system: A549/CDDP; test: Induction of apoptosis in human A549/CDDP cells assessed as increase in Bax to Bcl2 ratio at 0.6 to 1.2 uM after 24 hrs by Western blot method; type: functional, cell-based; how it was run: as §1
[27] = Antiproliferative activity against human LTEP-G2 cells after 72 hrs by MTT assay; type: functional, cell-based
How it was run: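 Cells (A549, A549/DDP, SPC-A-1, LTEP-G-2, non-tumor bronchial epithelial HBE) were exposed in triplicate to vehicle or compound for 72 h. MTT (5 mg/mL in PBS) was then added for 4 h, formazan was dissolved in DMSO, and absorbance was read at 570 nm. IC50 values were derived from viability.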

RAC-alpha serine/threonine-protein kinase (Homo sapiens), sequence (P31749 whole entry): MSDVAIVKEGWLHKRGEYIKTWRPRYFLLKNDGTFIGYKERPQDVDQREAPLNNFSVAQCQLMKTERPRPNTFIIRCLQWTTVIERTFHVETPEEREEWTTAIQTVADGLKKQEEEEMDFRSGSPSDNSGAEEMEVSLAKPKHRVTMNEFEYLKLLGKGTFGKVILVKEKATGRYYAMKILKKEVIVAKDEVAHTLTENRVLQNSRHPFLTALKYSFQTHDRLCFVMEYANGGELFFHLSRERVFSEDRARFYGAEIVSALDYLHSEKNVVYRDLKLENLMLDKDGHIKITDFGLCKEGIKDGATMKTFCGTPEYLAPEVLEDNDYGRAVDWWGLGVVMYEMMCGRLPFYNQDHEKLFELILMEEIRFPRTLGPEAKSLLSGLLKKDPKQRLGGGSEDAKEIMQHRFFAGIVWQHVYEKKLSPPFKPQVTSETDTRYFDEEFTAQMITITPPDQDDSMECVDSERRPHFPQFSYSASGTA

COc1cc(/C=C/C(=O)/C=C/c2nc(C)c(C)nc2C)ccc1O
Activity [1]: inactive | inhibition [2]: Active | Activity [3]: inactive | Activity [4]: inactive | Activity [5]: Toxic | Activity [6]: Active | survival at 14 day [7]: 0% | Activity [8]: Active | Activity [9]: 18.3 g | Activity [10]: Active | Activity [11]: Active | inhibition [12]: Active | Activity [13]: Active | IC50 [14]: 1490 nM | survival at 14 day [15]: 50% | Activity [16]: Active | Activity [17]: inactive | survival at 14 day [18]: 60% | Activity [19]: 19.9 g | Activity [20]: Active | Activity [21]: Non-Toxic | Activity [22]: Active | inhibition [23]: Active | Activity [24]: Active | Activity [25]: Active | Activity [26]: Active | pIC50 [27]: 5.54
